{"data": "Published values pooled from the literature", "read-out": "cell growth or viability", "note": "Protocols differ between the studies behind these lines."}
{"Structure (SMILES)": "COC1=C2C[C@@H](C)C[C@H](OC)[C@H](O)[C@@H](C)/C=C(\\C)[C@H](OC(N)=O)[C@@H](OC)/C=C\\C=C(/C)C(=O)NC(=C(c3ccccc3)C1=O)C2=O", "cell line": "ARPE-19", "method": "MTT", "quantity": "IC50", "result": "8.3 µM"}
{"Structure (SMILES)": "COc1c2c(cc3c1OCO3)[C@]13C=C[C@H](OC)C[C@@H]1[N@](C2)C[C@H]3OC(=O)c1ccoc1", "cell line": "PANC-1", "method": "WST-1", "quantity": "IC50", "result": "> 10 µM"}
{"Structure (SMILES)": "C1COCCN1.COc1ccc(/C=C\\c2cc(I)c(OC)c(I)c2)cc1OP(=O)(O)O", "cell line": "SF-268", "method": "SRB", "time": "48 h", "quantity": "GI50", "result": "0.054 µg/mL"}
{"Structure (SMILES)": "COc1cc(C(=O)c2cc3cc(N)cc(OC)c3s2)cc(OC)c1OC", "cell line": "human Lymphocyte", "method": "MTT", "time": "72 h", "quantity": "IC50", "result": "> 20 µM"}
{"Structure (SMILES)": "COc1c2c(cc3c1OCO3)[C@]13C=C[C@H](OC)C[C@@H]1[N@](C2)C[C@H]3OC(=O)c1ccco1", "cell line": "PANC-1", "method": "WST-1", "quantity": "IC50", "result": "> 10 µM"}
{"Structure (SMILES)": "C=CC(=O)Nc1cc(Nc2nccc(-c3cn(C)c4ccccc34)n2)c(OC)cc1N(C)CCN(C)C", "cell line": "BaF3", "time": "72 h", "quantity": "GI50", "result": "2.76 µM"}
{"Structure (SMILES)": "CCCc1cc(=O)n2nc(NCc3c(F)cc(Cl)cc3F)c(C#N)c2[nH]1", "cell line": "CAL-51", "method": "ATP luminescence", "time": "72 h", "quantity": "IC50", "result": "> 50 µM"}
{"Structure (SMILES)": "COC1=C2C[C@@H](C)C[C@H](OC)[C@H](O)[C@@H](C)/C=C(\\C)[C@H](OC(N)=O)[C@@H](OC)/C=C\\C=C(/C)C(=O)NC(=C(C)C1=O)C2=O", "cell line": "ARPE-19", "method": "MTT", "quantity": "IC50", "result": "> 20 µM"}
